Measured values from publication PMC2937276 (Molecular cancer therapeutics, 2010).

Columns and labels:
GBM culture 46 = experiment: XTT cell proliferation assay; format: cell-based, Mouse; details: mouse GBM culture 46; 36 hours; mean of three experiments ± SD
Procedure, shortened: (§1)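 Primary human or mouse GBM cultures (DMEM, 10% FBS) were seeded at 5000 cells per 96-well well. Cells were cultured with test compound or vehicle for 36 h. Proliferation was read by XTT assay in quadruplicate. IC50 came from nonlinear-regression curve fitting.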

GBM culture GBM8 = experiment: XTT cell proliferation assay; format: cell-based, Human; details: human GBM culture GBM8; 36 hours; mean of three experiments ± SD
Procedure, shortened: as §1

[1] = in clinical evaluation for various cancers; cited from earlier work
GBM culture GBM-2 = experiment: XTT cell proliferation assay; format: cell-based, Mouse; details: mouse GBM culture GBM-2; 36 hours; mean of three experiments ± SD
Procedure, shortened: as §1

GBM culture 2736 = experiment: XTT cell proliferation assay; format: cell-based, Mouse; details: mouse GBM culture 2736; 36 hours; mean of three experiments ± SD
Procedure, shortened: as §1

GBM culture 42 = experiment: XTT cell proliferation assay; format: cell-based, Mouse; details: mouse GBM culture 42; 36 hours; mean of three experiments ± SD
Procedure, shortened: as §1

GBM culture 102 = experiment: XTT cell proliferation assay; format: cell-based, Mouse; details: mouse GBM culture 102; 36 hours; mean of three experiments ± SD
Procedure, shortened: as §1

GBM culture 103 = experiment: XTT cell proliferation assay; format: cell-based, Mouse; details: mouse GBM culture 103; 36 hours; mean of three experiments ± SD
Procedure, shortened: as §1

GBM culture 2231 = experiment: XTT cell proliferation assay; format: cell-based, Mouse; details: mouse GBM culture 2231; 36 hours; mean of three experiments ± SD
Procedure, shortened: as §1

GBM culture GBM43 = experiment: XTT cell proliferation assay; format: cell-based, Human; details: human GBM culture GBM43; 36 hours; mean of three experiments ± SD
Procedure, shortened: as §1

GBM culture 2000 = experiment: XTT cell proliferation assay; format: cell-based, Mouse; details: mouse GBM culture 2000; 36 hours; mean of three experiments ± SD
Procedure, shortened: as §1

GBM culture GBM6 = experiment: XTT cell proliferation assay; format: cell-based, Human; details: human GBM culture GBM6; 36 hours; mean of three experiments ± SD
Procedure, shortened: as §1

GBM culture 2414 = experiment: XTT cell proliferation assay; format: cell-based, Mouse; details: mouse GBM culture 2414; 36 hours; mean of three experiments ± SD
Procedure, shortened: as §1

GBM culture GBM59 = experiment: XTT cell proliferation assay; format: cell-based, Human; details: human GBM culture GBM59; 36 hours; mean of three experiments ± SD
Procedure, shortened: as §1

GBM culture 2415 = experiment: XTT cell proliferation assay; format: cell-based, Mouse; details: mouse GBM culture 2415; 36 hours; mean of three experiments ± SD
Procedure, shortened: as §1

GBM culture GBM-1 = experiment: XTT cell proliferation assay; format: cell-based, Mouse; details: mouse GBM culture GBM-1; 36 hours; mean of three experiments ± SD
Procedure, shortened: as §1

GBM culture 2227 = experiment: XTT cell proliferation assay; format: cell-based, Mouse; details: mouse GBM culture 2227; 36 hours; mean of three experiments ± SD
Procedure, shortened: as §1

GBM culture GBM39 = experiment: XTT cell proliferation assay; format: cell-based, Human; details: human GBM culture GBM39; 36 hours; mean of three experiments ± SD
Procedure, shortened: as §1

GBM culture GBM22 = experiment: XTT cell proliferation assay; format: cell-based, Human; details: human GBM culture GBM22; 36 hours; mean of three experiments ± SD
Procedure, shortened: as §1

GBM culture GBM15 = experiment: XTT cell proliferation assay; format: cell-based, Human; details: human GBM culture GBM15; 36 hours; mean of three experiments ± SD
Procedure, shortened: as §1

GBM culture GBM12 = experiment: XTT cell proliferation assay; format: cell-based, Human; details: human GBM culture GBM12; 36 hours; mean of three experiments ± SD
Procedure, shortened: as §1

GBM culture 69 = experiment: XTT cell proliferation assay; format: cell-based, Mouse; details: mouse GBM culture 69; 36 hours; mean of three experiments ± SD
Procedure, shortened: as §1

[2] = in vivo
GBM culture 41 = experiment: XTT cell proliferation assay; format: cell-based, Mouse; details: mouse GBM culture 41; 36 hours; mean of three experiments ± SD
Procedure, shortened: as §1

C=CCNC1=C2C[C@@H](C)C[C@H](OC)[C@H](O)[C@@H](C)/C=C(\C)[C@H](OC(N)=O)[C@@H](OC)/C=C\C=C(/C)C(=O)NC(=CC1=O)C2=O [17-AAG, 17-allylamino-17-demethoxygeldanamycin, reference compound]
IC50 (GBM culture 46): 91.9 ± 1.4 nM
IC50 (GBM culture GBM8): 8010 ± 543 nM
toxicity on exposure [1]: dose-limiting hepatotoxicity
IC50 (GBM culture GBM-2): 1100 ± 119 nM
IC50 (GBM culture 2736): 381 ± 24.1 nM
IC50 (GBM culture 42): 166 ± 24.9 nM
IC50 (GBM culture 102): 626.2 ± 6 nM
IC50 (GBM culture 103): 794 ± 28.7 nM
IC50 (GBM culture 2231): 737 ± 72 nM
IC50 (GBM culture GBM43): 86.9 ± 2.3 nM
IC50 (GBM culture 2000): 345 ± 75.5 nM
IC50 (GBM culture GBM6): 531.7 ± 5 nM
IC50 (GBM culture 2414): 205 ± 13.1 nM
IC50 (GBM culture GBM59): 211 ± 11 nM
IC50 (GBM culture 2415): 329 ± 50.1 nM
IC50 (GBM culture GBM-1): 208 ± 9.6 nM
IC50 (GBM culture 2227): 712 ± 54.4 nM
IC50 (GBM culture GBM39): 241.7 ± 1.2 nM
IC50 (GBM culture GBM22): 4670 ± 148 nM
IC50 (GBM culture GBM15): 110 ± 13.4 nM
IC50 (GBM culture GBM12): 2580 ± 166 nM
IC50 (GBM culture 69): 91 ± 4.3 nM
accumulation in mouse brain ([2]; ip): rapidly declines to undetectable levels
Brain concentration ([2]; mouse): 2.6 ng/g
IC50 (GBM culture 41): 100 ± 5 nM
